Assay results published in ChEMBL document CHEMBL2384906, “Biological activity, design, synthesis and structure activity relationship of some novel derivatives of curcumin containing sulfonamides” (Eur J Med Chem, 2013).
Values after ≈ are worked out from the molar mass of the structure shown. Active and inactive are the calls of the source. No cut-off for these calls is given here.

How the values were obtained:
Bacillus cereus [1] = assay: Antimicrobial activity against Bacillus cereus MTCC 7350 assessed as diameter of inhibition zone at 80 uM after 24 hrs by Kirby -Baur disc diffusion method; format: functional
Procedure, shortened: (§1)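 Kirby-Bauer disc diffusion was used. Acetone stocks (160 µM) were serially doubled down to 80, 40 and 20 µM. 4 µL of each went onto 5 mm sterile paper discs, which were dried 30 min at 50 °C. Inoculum was 1.5 × 10⁸ CFU/mL diluted to 3 × 10² CFU/mL, and 50 µL was spread on Mueller-Hinton agar. After 24 h at 37 °C the inhibition-zone diameter was measured. Ciprofloxacin served as positive control.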

Aspergillus flavus [2] = assay: Antifungal activity against Aspergillus flavus MTCC 1021 after 48 hrs; format: functional
Pseudomonas aeruginosa [3] = assay: Antimicrobial activity against Pseudomonas aeruginosa ATCC 15499 after 24 hrs by broth micro serial dilution method; format: functional; conditions: ATCC 15499, 24 h
Procedure, shortened: (§2)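 This was broth microdilution in autoclaved Mueller-Hinton broth. 150 µL of compound per well was serially diluted […], and 50 µL of test organism was added. Plates were incubated 24 h at 37 °C and optical density was read.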

Salmonella typhi [4] = assay: Antimicrobial activity against Salmonella typhi ATCC 23564 assessed as diameter of inhibition zone at 20 uM after 24 hrs by Kirby -Baur disc diffusion method; format: functional; conditions: Salmonella enterica subsp. enterica serovar Typhi
Escherichia coli [5] = assay: Antimicrobial activity against Escherichia coli ATCC 35218 assessed as diameter of inhibition zone at 20 uM after 24 hrs by Kirby -Baur disc diffusion method; format: functional; procedure, shortened: as §1
Trichoderma viride [6] = assay: Antifungal activity against Trichoderma viride MTCC 1107 after 48 hrs; format: functional; conditions: MTCC 1107, 48 h
Salmonella typhi [7] = assay: Antimicrobial activity against Salmonella typhi ATCC 23564 after 24 hrs by broth micro serial dilution method; format: functional, Salmonella enterica subsp. enterica serovar Typhi; conditions: Salmonella enterica, ATCC 23564, 24 h
Escherichia coli [8] = assay: Antimicrobial activity against Escherichia coli ATCC 35218 after 24 hrs by broth micro serial dilution method; format: functional; conditions: ATCC 35218, 24 h; procedure, shortened: as §2
Salmonella typhi [9] = assay: Antimicrobial activity against Salmonella typhi ATCC 23564 assessed as diameter of inhibition zone at 40 uM after 24 hrs by Kirby -Baur disc diffusion method; format: functional, Salmonella enterica subsp. enterica serovar Typhi
Trichoderma viride [10] = assay: Antifungal activity against Trichoderma viride MTCC 1107 assessed as zone of inhibition at 40 uM after 48 hrs by disc diffusion method; format: functional; conditions: MTCC 1107, 48 h, read-out: IZ
Procedure, shortened: (§3)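 Spores from 4-day potato dextrose agar cultures, suspended in sterile water at 1.5 × 10⁵ CFU/mL. 0.2 mL was spread on potato dextrose agar. 5 mm filter-paper discs soaked with test compound were laid on the lawn. Incubation was 48 h at 28 °C, then the inhibition zone was measured in mm. Fluconazole was the positive control and acetone the negative control.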

HeLa = assay: Cytotoxicity against human HeLa cells after 24 hrs by MTT assay; format: functional, cell-based
Procedure, shortened: (§4)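 The MTT assay seeded 5 × 10⁴ cells per well and grew them 24 h in RPMI 1640 with compound at 2.5–200 µM. Medium without cells was the blank and adriamycin the positive control. MTT was added for 4 h at 37 °C, formazan was solubilised, and absorbance was read at 570 nm. IC50 is the concentration that cuts viability 50% against untreated cells.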

Aspergillus niger [11] = assay: Antifungal activity against Aspergillus niger MTCC 1108 after 48 hrs; format: functional
Pseudomonas aeruginosa [12] = assay: Antimicrobial activity against Pseudomonas aeruginosa ATCC 15499 assessed as diameter of inhibition zone at 80 uM after 24 hrs by Kirby -Baur disc diffusion method; format: functional; procedure, shortened: as §1
HCT-116 = assay: Cytotoxicity against human HCT116 cells after 24 hrs by MTT assay; format: functional, cell-based; procedure, shortened: as §4
Staphylococcus aureus [13] = assay: Antimicrobial activity against Staphylococcus aureus ATCC 11632 assessed as diameter of inhibition zone at 80 uM after 24 hrs by Kirby -Baur disc diffusion method; format: functional; procedure, shortened: as §1
Aspergillus niger [14] = assay: Antifungal activity against Aspergillus niger MTCC 1108 assessed as zone of inhibition at 80 uM after 48 hrs by disc diffusion method; format: functional; procedure, shortened: as §3
Mus musculus = assay: Antiinflammatory activity in mouse assessed as inhibition of carrageenan-induced increase in paw volume at 200 mg/kg administered 1 hr prior to carrageenan challenge measured after 3 hrs relative to control; format: functional
Procedure, shortened: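 Mice were fasted 2 h and placed in groups of five. Controls received saline i.p. Phenylbutazone was given at 100 mg/kg i.p., curcumin at 200 mg/kg i.p., and derivatives at 200 mg/kg. After 1 h, 0.1 mL of 1% carrageenan in saline was injected subplantar into the right hind paw. Paw volume was followed by plethysmometer for 3 h, and % inhibition was calculated as (Vc − Vt)/Vc × 100.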

Trichoderma viride [15] = assay: Antifungal activity against Trichoderma viride MTCC 1107 assessed as zone of inhibition at 20 uM after 48 hrs by disc diffusion method; format: functional; procedure, shortened: as §3
Curvularia lunata [16] = assay: Antifungal activity against Curvularia lunata MTCC 581 assessed as zone of inhibition at 20 uM after 48 hrs by disc diffusion method; format: functional; procedure, shortened: as §3
Escherichia coli [17] = assay: Antimicrobial activity against Escherichia coli ATCC 35218 assessed as diameter of inhibition zone at 40 uM after 24 hrs by Kirby -Baur disc diffusion method; format: functional; procedure, shortened: as §1
Escherichia coli [18] = assay: Antimicrobial activity against Escherichia coli ATCC 35218 assessed as diameter of inhibition zone at 80 uM after 24 hrs by Kirby -Baur disc diffusion method; format: functional; conditions: ATCC 35218, 24 h, read-out: DIZ; procedure, shortened: as §1
Salmonella typhi [19] = assay: Antimicrobial activity against Salmonella typhi ATCC 23564 assessed as diameter of inhibition zone at 80 uM after 24 hrs by Kirby -Baur disc diffusion method; format: functional, Salmonella enterica subsp. enterica serovar Typhi; conditions: Salmonella enterica, ATCC 23564, 24 h; read-out: DIZ
Aspergillus flavus [20] = assay: Antifungal activity against Aspergillus flavus MTCC 1021 assessed as zone of inhibition at 80 uM after 48 hrs by disc diffusion method; format: functional; procedure, shortened: as §3
Curvularia lunata [21] = assay: Antifungal activity against Curvularia lunata MTCC 581 assessed as zone of inhibition at 80 uM after 48 hrs by disc diffusion method; format: functional; conditions: MTCC 581, 48 h, read-out: IZ; procedure, shortened: as §3
HepG2 = assay: Cytotoxicity against human HepG2 cells after 24 hrs by MTT assay; format: functional, cell-based; procedure, shortened: as §4
Bacillus cereus [22] = assay: Antimicrobial activity against Bacillus cereus MTCC 7350 after 24 hrs by broth micro serial dilution method; format: functional; procedure, shortened: as §2
Staphylococcus aureus [23] = assay: Antimicrobial activity against Staphylococcus aureus ATCC 11632 after 24 hrs by broth micro serial dilution method; format: functional; procedure, shortened: as §2
Trichoderma viride [24] = assay: Antifungal activity against Trichoderma viride MTCC 1107 assessed as zone of inhibition at 80 uM after 48 hrs by disc diffusion method; format: functional; conditions: MTCC 1107, 48 h, read-out: IZ; procedure, shortened: as §3
QG-56 = assay: Cytotoxicity against human QG56 cells after 24 hrs by MTT assay; format: functional, cell-based; procedure, shortened: as §4
Curvularia lunata [25] = assay: Antifungal activity against Curvularia lunata MTCC 581 assessed as zone of inhibition at 40 uM after 48 hrs by disc diffusion method; format: functional; conditions: MTCC 581, 48 h, read-out: IZ; procedure, shortened: as §3
Curvularia lunata [26] = assay: Antifungal activity against Curvularia lunata MTCC 581 after 48 hrs; format: functional; conditions: MTCC 581, 48 h
[27] = ATCC 35218, 24 h, read-out: DIZ

With `COc1cc(/C=C/c2noc(/C=C/c3ccc(O)c(OC)c3)c2/N=N/c2ccc(S(=O)(=O)Nc3ccccn3)cc2)ccc1O` the “diameter of the inhibition zone (DIZ)” value (Bacillus cereus [1]) was “inactive”, the MIC (Aspergillus flavus [2]; MTCC 1021, 48 h) was over 80 µM and the MIC (Pseudomonas aeruginosa [3]) was over 80 µM. For the same compound, the “diameter of the inhibition zone (DIZ)” value (Salmonella typhi [4]) was “inactive”, the “diameter of the inhibition zone (DIZ)” value (Escherichia coli [5]) was “inactive” and the MIC (Trichoderma viride [6]) was 80 µM (≈ 50.1 µg/mL). It also gave an MIC (Salmonella typhi [7]) of 80 µM (≈ 50.1 µg/mL), an MIC (Escherichia coli [8]) of over 80 µM and a zone of inhibition at 40 µM (Salmonella typhi [9]; Salmonella enterica, ATCC 23564, 24 h, read-out: DIZ) of 9 mm. The zone of inhibition at 40 µM (Trichoderma viride [10]) was 10 mm, the IC50 (HeLa) was “Not Active” and the MIC (Aspergillus niger [11]) was “inactive”. The “diameter of the inhibition zone (DIZ)” value (Pseudomonas aeruginosa [12]) was “inactive”, the IC50 (HCT-116) was “Not Active” and the “diameter of the inhibition zone (DIZ)” value (Staphylococcus aureus [13]) was “inactive”. The “inhibition zone (IZ)” value (Aspergillus niger [14]) was “inactive”, the inhibition in vivo at 200 mg/kg (Mus musculus) was 27.4% and the “inhibition zone (IZ)” value (Trichoderma viride [15]) was “inactive”. For the same compound, the “inhibition zone (IZ)” value (Curvularia lunata [16]) was “inactive”, the “diameter of the inhibition zone (DIZ)” value (Escherichia coli [17]) was “inactive” and the zone of inhibition at 80 µM (Escherichia coli [18]) was 10 mm. For the same compound, the zone of inhibition at 80 µM (Salmonella typhi [19]) was 15 mm, the “inhibition zone (IZ)” value (Aspergillus flavus [20]) was “inactive” and the zone of inhibition at 80 µM (Curvularia lunata [21]) was 12 mm. The IC50 (HepG2) was “Not Active”, the MIC (Bacillus cereus [22]) was “inactive” and the MIC (Staphylococcus aureus [23]) was “inactive”. For the same compound, the zone of inhibition at 80 µM (Trichoderma viride [24]) was 12 mm, the IC50 (QG-56) was “Not Active” and the zone of inhibition at 40 µM (Curvularia lunata [25]) was 10 mm. For the same compound, the MIC (Curvularia lunata [26]) was over 80 µM.

In the case of `COc1cc(/C=C/c2nn(-c3ccccc3)c(/C=C/c3ccc(O)c(OC)c3)c2/N=N/c2ccc(S(=O)(=O)Nc3ccccn3)cc2)ccc1O`, the “diameter of the inhibition zone (DIZ)” value (Bacillus cereus [1]) is reported as “inactive”, the MIC (Aspergillus flavus [2]) is reported as “inactive” and the MIC (Pseudomonas aeruginosa [3]) is reported as over 80 µM. The “diameter of the inhibition zone (DIZ)” value (Salmonella typhi [4]) was “inactive”, the zone of inhibition at 20 µM (Escherichia coli [5]; [27]) was 7 mm and the MIC (Trichoderma viride [6]) was 40 µM (≈ 28 µg/mL). For the same compound, the MIC (Salmonella typhi [7]) was over 80 µM, the MIC (Escherichia coli [8]) was over 80 µM and the “diameter of the inhibition zone (DIZ)” value (Salmonella typhi [9]; Salmonella enterica subsp. enterica serovar Typhi) was “inactive”. The zone of inhibition at 40 µM (Trichoderma viride [10]) was 13 mm, the IC50 (HeLa) was 50 µM and the MIC (Aspergillus niger [11]) was “inactive”. For the same compound, the “diameter of the inhibition zone (DIZ)” value (Pseudomonas aeruginosa [12]) was “inactive”, the IC50 (HCT-116) was “Not Active” and the “diameter of the inhibition zone (DIZ)” value (Staphylococcus aureus [13]) was “inactive”. The “inhibition zone (IZ)” value (Aspergillus niger [14]) was “inactive”, the inhibition in vivo at 200 mg/kg (Mus musculus) was 20.9% and the zone of inhibition at 20 µM (Trichoderma viride [15]; MTCC 1107, 48 h, read-out: IZ) was 10 mm. The zone of inhibition at 20 µM (Curvularia lunata [16]; MTCC 581, 48 h, read-out: IZ) was 10 mm, the zone of inhibition at 40 µM (Escherichia coli [17]; [27]) was 9 mm and the zone of inhibition at 80 µM (Escherichia coli [18]) was 10 mm. The zone of inhibition at 80 µM (Salmonella typhi [19]) was 9 mm, the “inhibition zone (IZ)” value (Aspergillus flavus [20]) was “inactive” and the zone of inhibition at 80 µM (Curvularia lunata [21]) was 17 mm. For the same compound, the IC50 (HepG2) was “Not Active”, the MIC (Bacillus cereus [22]) was “inactive” and the MIC (Staphylococcus aureus [23]) was “inactive”. It also gave a zone of inhibition at 80 µM (Trichoderma viride [24]) of 17 mm, an IC50 (QG-56) of 100 µM and a zone of inhibition at 40 µM (Curvularia lunata [25]) of 13 mm. It also gave an MIC (Curvularia lunata [26]) of 40 µM (≈ 28 µg/mL).
